What is called ED50 is the dose that gives a 50% effect, or the effect in half of the subjects. For orientation: Ki means a dissociation constant, usually derived from enzyme kinetics or from competition with a known ligand. A lower Ki goes with higher affinity.

Experiment [1] has as its system Mus musculus. Briefly: Tested for in vivo antinociceptive activity in mouse abdominal constriction assay. The experiment is classed as functional. Conditions: Abdomen. The essentials: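 Mice of 20-35 g. Abdominal constriction induced with phenyl-p-benzoquinone. Ten animals per dose. ED50 with 95% confidence intervals obtained by regression analysis.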
Experiment [2] deals with Mus musculus. Briefly: Tested for in vivo antinociceptive activity in mouse tail-flick assay. The experiment is classed as functional. The gist of the method: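 Tail-flick antinociception in mice of 20-35 g. Ten animals per dose. ED50 with 95% confidence intervals obtained by probit analysis.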
(In general: Hot-plate and tail-flick tests time the reaction to a heat stimulus.)

Experiment [3] concerns Mus musculus. Briefly: Tested for in vivo locomotor impairment/sedation in mouse rotarod test. The experiment is classed as functional. The essentials: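 Locomotor impairment/sedation measured on a rotarod in mice of 20-35 g. Ten animals per dose. ED50 with 95% confidence intervals obtained by regression analysis.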
Experiment [4] concerns the target Kappa-type opioid receptor (Mus musculus, UniProt P33534). As to the kind of experiment: Evaluated for the binding affinity at kappa receptor.
The test system of experiment [5] is Rattus norvegicus. Briefly: Tested for in vivo antinociceptive activity in rat abdominal constriction. The format is functional. As to conditions: Abdomen. The essentials:
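Male SD rats, 180-350 g. Abdominal constriction induced with phenyl-p-benzoquinone. Ten animals per dose. ED50 with 95% confidence intervals obtained by probit analysis.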

In experiment [6] the test system is Rattus norvegicus. As to the kind of experiment: Tested for in vivo locomotor impairment/sedation in rat rotarod. The format is functional. The gist of the method: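 Male SD rats, 180-350 g. Trained in six 5-min sessions over 2 days. Rotarod accelerated from 3 to 30 rpm across five sessions. Ten animals per dose. ED50 with 95% confidence intervals obtained by regression analysis.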
For orientation: In the rotarod test animals must keep their balance on a rotating rod.

Experiment [7] deals with Rattus norvegicus. Briefly: Tested for in vivo antinociceptive activity in rat abdominal constriction assay. As to conditions: Abdomen.
A further experiment has as its target Mu-type opioid receptor (Mus musculus, UniProt P42866). As to the kind of experiment: Evaluated for the binding affinity at mu receptor.
For experiment [8], the target named is Delta-type opioid receptor (Mus musculus, UniProt P32300). As to the kind of experiment: Evaluated for the binding affinity at delta receptor.
Experiment [9] deals with Sigma non-opioid intracellular receptor 1 (Mus musculus, UniProt O55242). As to the kind of experiment: Evaluated for the binding affinity at sigma receptor.

Each structure is given as a SMILES string. Where only a bound is given, the exact number is not on record here.

Sequence of Kappa-type opioid receptor (P33534 whole entry): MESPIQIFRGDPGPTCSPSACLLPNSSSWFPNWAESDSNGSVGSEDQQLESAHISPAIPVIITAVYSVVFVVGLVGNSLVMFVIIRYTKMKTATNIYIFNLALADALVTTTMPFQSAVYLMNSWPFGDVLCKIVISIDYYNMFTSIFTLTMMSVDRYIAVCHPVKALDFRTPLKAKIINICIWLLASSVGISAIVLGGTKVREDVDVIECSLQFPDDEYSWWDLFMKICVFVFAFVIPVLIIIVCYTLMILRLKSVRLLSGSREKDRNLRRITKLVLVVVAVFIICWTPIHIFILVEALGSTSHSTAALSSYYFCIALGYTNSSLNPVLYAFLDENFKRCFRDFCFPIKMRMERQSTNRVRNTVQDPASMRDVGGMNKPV
Sequence of Mu-type opioid receptor (P42866 whole entry): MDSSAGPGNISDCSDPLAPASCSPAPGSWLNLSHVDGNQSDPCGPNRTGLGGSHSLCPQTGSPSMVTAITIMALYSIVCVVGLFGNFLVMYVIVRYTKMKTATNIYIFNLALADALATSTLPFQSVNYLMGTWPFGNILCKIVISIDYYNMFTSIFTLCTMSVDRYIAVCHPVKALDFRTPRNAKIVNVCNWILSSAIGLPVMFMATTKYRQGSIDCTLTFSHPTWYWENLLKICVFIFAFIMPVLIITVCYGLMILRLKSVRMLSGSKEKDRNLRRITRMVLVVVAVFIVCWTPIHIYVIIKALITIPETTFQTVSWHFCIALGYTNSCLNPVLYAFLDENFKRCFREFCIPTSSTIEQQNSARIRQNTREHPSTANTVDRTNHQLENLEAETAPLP
Sequence of Sigma non-opioid intracellular receptor 1 (O55242 whole entry): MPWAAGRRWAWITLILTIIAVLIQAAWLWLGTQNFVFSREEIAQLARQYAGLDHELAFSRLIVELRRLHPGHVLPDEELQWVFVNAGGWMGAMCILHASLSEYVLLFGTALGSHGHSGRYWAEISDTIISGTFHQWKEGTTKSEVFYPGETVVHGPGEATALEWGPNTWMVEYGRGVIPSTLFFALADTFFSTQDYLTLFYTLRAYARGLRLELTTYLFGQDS
Sequence of Delta-type opioid receptor (P32300 whole entry): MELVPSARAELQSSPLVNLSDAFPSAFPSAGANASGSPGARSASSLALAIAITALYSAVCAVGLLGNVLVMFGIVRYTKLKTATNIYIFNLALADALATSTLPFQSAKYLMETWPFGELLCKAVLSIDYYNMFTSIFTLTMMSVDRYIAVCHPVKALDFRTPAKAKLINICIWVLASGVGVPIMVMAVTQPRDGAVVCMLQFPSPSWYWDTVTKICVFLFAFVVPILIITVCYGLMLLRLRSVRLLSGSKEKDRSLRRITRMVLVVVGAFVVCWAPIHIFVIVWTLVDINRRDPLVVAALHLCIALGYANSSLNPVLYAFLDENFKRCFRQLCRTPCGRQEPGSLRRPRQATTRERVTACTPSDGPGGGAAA

On to `CCN(C)C[C@@H]1CCCCN1C(=O)Cc1ccc2c(c1)CCCC2=O`, for which the ED50 with Mus musculus [1] was 0.18 µmol/kg; in the experiment on Mus musculus [2], 1.77 µmol/kg; with Mus musculus [3], 2.3 µmol/kg. For the same compound, in experiment [4], the Ki worked out at 10.3 nM.
On to `O=C(Cc1ccc(C(F)(F)F)cc1)N1CCCC[C@H]1CN1CCCC1`, for which the ED50 stood at 0.1 µmol/kg in the experiment on Mus musculus [1]; 0.32 µmol/kg in the experiment on Mus musculus [2]; 0.28 µmol/kg in the experiment with Mus musculus [3]; 0.11 µmol/kg in the experiment with Rattus norvegicus [5]; 0.35 µmol/kg in the experiment with Rattus norvegicus [6]. Besides, in experiment [4], the affinity, expressed as Ki, was 0.64 nM.
In the case of `CN(CC1CC1)C[C@@H]1CCCCN1C(=O)Cc1ccc2c(c1)CCCC2=O`, the results for the median effective dose (ED50) in the experiment with Mus musculus [1], in the experiment with Mus musculus [2] and in the experiment with Mus musculus [3] were 1.36 µmol/kg, 16.5 µmol/kg and 16.6 µmol/kg, respectively. The compound further yielded an inhibition constant (Ki) in experiment [4] of 30.4 nM.
For `CN(C[C@@H]1CCCCN1C(=O)Cc1ccc2c(c1)CCCC2=O)C1CCCC1` the same measures were 0.55 µmol/kg, 6.34 µmol/kg, 10 µmol/kg and 20 nM.
For `C=CCN(C)C[C@@H]1CCCCN1C(=O)Cc1ccc2c(c1)CCCC2=O` the same measures were 0.37 µmol/kg, 3.42 µmol/kg, 8.66 µmol/kg and 19.2 nM.
For `CCCN(C)C[C@@H]1CCCCN1C(=O)Cc1ccc2c(c1)CCCC2=O` the same measures were 0.62 µmol/kg, 6.81 µmol/kg, 7.99 µmol/kg and 22.2 nM.
With `CCN(CC)C[C@@H]1CCCCN1C(=O)Cc1ccc2c(c1)CCCC2=O`, the 50% effective dose (ED50) in the experiment on Mus musculus [1] turned out to be 1.2 µmol/kg; in the experiment with Mus musculus [2], 12.6 µmol/kg; in the experiment with Mus musculus [3], 23.7 µmol/kg. The affinity in experiment [4] corresponds to a Ki of 80.3 nM.
For `C#CCN(C)C[C@@H]1CCCCN1C(=O)Cc1ccc2c(c1)CCCC2=O` the same measures were 0.16 µmol/kg, 5.11 µmol/kg, 4.12 µmol/kg and 6.24 nM.
The matching figures for `CN(C[C@@H]1CCCCN1C(=O)Cc1ccc2c(c1)CCCC2=O)C1CCC1`: 0.34 µmol/kg, 1.45 µmol/kg, 3.32 µmol/kg and 34.8 nM.
Regarding `CN1CC[C@]23c4c5ccc(O)c4O[C@H]2[C@@H](O)C=C[C@H]3[C@H]1C5` [MORPHINE], the ED50 in the experiment with Mus musculus [1] amounted to 1.34 µmol/kg; in the experiment with Mus musculus [2], 9.8 µmol/kg; in the experiment with Rattus norvegicus [7], 0.86 µmol/kg.
With `O=C1CCc2cc(CC(=O)N3CCCC[C@H]3CN3CCCC3)ccc21`, the results for the 50% effective dose (ED50) in the experiment on Mus musculus [1] and in the experiment on Mus musculus [2] were greater than 1.5 µmol/kg and greater than 30 µmol/kg, respectively. Besides, the inhibitory constant (Ki) in experiment [4] stood at 7.93 nM.
On to `O=C(Cc1ccc2c(c1)CCCC2)N1CCCC[C@H]1CN1CCCC1`, for which the median effective dose (ED50) turned out to be 0.57 µmol/kg in the experiment on Mus musculus [1] and 2.67 µmol/kg with Mus musculus [2]. This compound also had a Ki in [4] of 0.81 nM.
Turning to `CN(C[C@@H]1CCCCN1C(=O)Cc1ccc2c(c1)CCCC2=O)C1CC1`, the figures for the median effective dose (ED50) with Mus musculus [1], with Mus musculus [2] and in the experiment on Mus musculus [3] were 0.4 µmol/kg, 7.85 µmol/kg and 13.7 µmol/kg, respectively. The same compound gave an inhibitory constant (Ki) in experiment [4] of 52.1 nM.
Take `O=C1CCCc2ccc(CC(=O)N3CCCC[C@H]3CN3CCCC3)cc21`: the 50% effective dose (ED50) in the experiment with Mus musculus [1] was roughly 1 µmol/kg; in the experiment with Mus musculus [2], greater than 3 µmol/kg. For the same compound, the Ki in experiment [4] came to 5.61 nM.
For `O=C1CCCCc2cc(CC(=O)N3CCCC[C@H]3CN3CCCC3)ccc21` the same measures were greater than 1.5 µmol/kg, greater than 3 µmol/kg and 5.44 nM.
Consider `CN(C)C[C@@H]1CCCCN1C(=O)Cc1ccc2c(c1)CCCC2=O`, for which the ED50 in the experiment with Mus musculus [1] was found to be 0.47 µmol/kg; with Mus musculus [2] it was 2.15 µmol/kg; in the experiment on Mus musculus [3], 5.1 µmol/kg; with Rattus norvegicus [5], 0.73 µmol/kg; in the experiment with Rattus norvegicus [6], 26.5 µmol/kg. Further, the Ki at Mu-type opioid receptor was 6790 nM; in experiment [4], 47 nM; in experiment [8], greater than 100 nM; in experiment [9], 1210 nM.
Regarding `O=C1CCCc2sc(CC(=O)N3CCCC[C@H]3CN3CCCC3)cc21`, the results for the median effective dose (ED50) with Mus musculus [1] and with Mus musculus [2] were 1.41 µmol/kg and 13.5 µmol/kg, respectively. Moreover, affinity in experiment [4] was put at a Ki of 6.54 nM.
Regarding `CC(C)N(C)C[C@@H]1CCCCN1C(=O)Cc1ccc2c(c1)CCCC2=O`, the 50% effective dose (ED50) is 0.22 µmol/kg in the experiment with Mus musculus [1], 1.2 µmol/kg in the experiment with Mus musculus [2] and 1.02 µmol/kg in the experiment with Mus musculus [3]. Further, in [4], the Ki is 4.07 nM.
Consider `O=C1CCCc2cc(CC(=O)N3CCCC[C@H]3CN3CCCC3)ccc21`, for which the 50% effective dose (ED50) with Mus musculus [1] came out at 0.35 µmol/kg; in the experiment on Mus musculus [2], 0.59 µmol/kg. The compound further yielded an inhibitory constant (Ki) in experiment [4] of 7.6 nM.
`CN(C[C@@H]1CCCCN1C(=O)Cc1ccc2c(c1)CCCC2=O)C(C)(C)C`: in the experiment with Mus musculus [2], the ED50 is greater than 30 µmol/kg. For the same compound, the Ki in experiment [4] was greater than 100 nM.

Values taken from ChEMBL document CHEMBL1127368, “Selective kappa-opioid agonists: synthesis and structure-activity relationships of piperidines incorporating on oxo-containing acyl group” (J Med Chem, 1994).
